Compound activity as filed in PubChem BioAssay.
Only some compounds are listed: those with a hit (about 4.8% of all), similar ones and a draw of the others.
CSC inhib – blocks cancer stem cells | actives 1.1% (n = 300,000) | inhibition, % at 7.5 µM | cancer stem cell-like cells viability, luminescence; in the data active means inhibition above about 75%; inconclusive means no clear call, values can overlap the other calls; tested in HMLE shEcad cells
Efflux pump inh – blocks antifungal efflux pumps in multiplex yeast assay; S. cerevisiae Candida pump triplex, Nile Red efflux; inhibition, % at 10 µM; actives 0.44% (n = 330,000); AID 485275;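 active means plate passing quality check with inhibition over a set limit, or well fluorescence over plate mean plus 4 SD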;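 further: Nile Red retained in pooled yeast measured as flow cytometry median fluorescence; 0% = buffer negative control and 100% = Enniatin B positive control; higher means more Nile Red kept so more efflux inhibition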
Beta apoptosis – blocks beta cell apoptosis; INS-1E cytokine-induced death, ATP luminescence, 48 h; percent of positive-control rescue, neutral wells zero; protection from apoptosis, % (test concentration not listed); actives 0.8% (n = 300,000); AID 435005;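 active means Every replicate reaches about 75%, or at least half do and their mean reaches it too, limit read from the data; inconclusive means At least half of replicates reach the limit but their mean does not; inactive means Under half of replicates reach the limit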;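 further: 0% = cytokine-treated negative control wells and 100% = positive control rescue; higher means more ATP so stronger rescue from cytokine killing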
T cruzi inh – blocks replication of Trypanosoma cruzi. T. cruzi beta-gal in NIH3T3, luminescence, 90 h. inhibition, % (concentration not given with the values). actives 1.4% (n = 300,000);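 active means mean inhibition across valid replicates above about 55%, limit read from the data; inconclusive means mean below that limit but half or more replicates reach it; inactive means mean below it, under half of replicates reach it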;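 further: signal also drops with host cell toxicity which is not excluded here; 0% = plate median of DMSO wells and 100% = zero luminescence signal; higher percent means less beta-gal luminescence so fewer parasites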
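System: Mouse NIH/3T3 fibroblasts infected with β-gal-expressing T. cruzi Tulahuen C4 | Quantity: NIH/3T3 cells, 5,000 per well | Reagent: 5000 reporter trypomastigotes per well | Dosing: Compound pinned at 50 nL/well, DMSO | Schedule: 3 h host attachment, then at least 90 h co-culture | Detection: GalScreen luminescence, 60 min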
WT yeast gro inh – growth inhibition of WT yeast, mitochondrial fusion screen | mitochondrial fusion phenotypic screen, WT strain | inhibition, % at 10 µM | actives 2.1% (n = 190,000); in the data active means inhibition above about 58%; tested in S. cerevisiae
SUMO Mot1 rescue – blocks SUMOylation pathway, rescuing yeast Mot1-301 growth; AID 2716; actives 1% (n = 320,000); growth rescue, % at 18.8 µM; S. cerevisiae Mot1-301 growth rescue, ATP luminescence, 38.5C; percent above DMSO median, 100 means doubled;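 active means every valid replicate shows activation above 250% relative to neutral control wells; inactive means the rest, any valid replicate at or below 250%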;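 further: OY570 slx delta 5 strain wells were the positive control but not used for scaling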
* = called active by the depositor; ? = inconclusive; nt = no result given.

SMILES | CSC inhib | Efflux pump inh | Beta apoptosis | T cruzi inh | WT yeast gro inh | SUMO Mot1 rescue
CN1/C(=C\C(=S)NC(=O)c2cccc(Br)c2)C(C)(C)c2ccccc21 | 10 | 0 | 116* | 47 | 65* | -4
CC(C)NCC(O)COC1C2CC3CC(C2)CC1C3 (stereo unspecified) | 9 | 0 | 2 | 62* | -4 | 84
Cc1noc(C)c1COc1ccc(C(=O)NCc2ccccn2)cc1 | 21 | 0 | 0 | -7 | 19 | 3
COc1cccc(C2C(C(=O)OCc3ccccc3)=C(C)Nc3ncnn32)c1OC (stereo unspecified) | -12 | 0 | 2 | -8 | 5 | 9
CCCc1cc(-c2nc(N)ncc2-c2csc(C)n2)c(O)cc1OC | -5 | 0 | -4 | 21 | 26 | 0
O=C(CSc1ncnc2c(-c3ccc(Cl)cc3)nsc12)c1ccccc1 | 44 | 0 | 14 | -5 | 78* | -7
CCCCN(C)CCN1C(=O)C2C(C(=O)Nc3ccc(C)cc3)C3C=CC2(O3)C1C(=O)NC1CCCCC1 (stereo unspecified) | 19 | 0 | -5 | -9 | nt | 11
CC1C(C#N)=C(N)OC2=C1C(=O)CC(c1ccccc1)C2 (stereo unspecified) | 61 | 0 | -2 | -10 | 0 | nt
O=c1c2c([N+](=O)[O-])cc([N+](=O)[O-])cc2sn1Cc1ccccc1 | 41 | 0 | 21 | 57* | nt | -33
COc1ccc(-c2nc3ccccn3c2NC2CCCCC2)cc1SC1CCCCC1 | -29 | 0 | nt | 37 | nt | -5
O=C(CSC1=NS(=O)(=O)c2ccccc2N1)Nc1cccc(F)c1 | 2 | 0 | -3 | -7 | nt | -14
CCCCNc1nc(Nc2ccc(C)c(Cl)c2)c2cnn(C)c2n1 | 82* | 0 | 41 | 33 | nt | -13
Cc1cc(C)n(CC(=O)Nc2ccc3c(c2)OCO3)c(=O)c1C#N | -11 | 0 | -1 | -2 | nt | -7
COc1ccc(C)cc1Nc1n[n+](-c2ccccc2)c(-c2c(OC)ccc3ccccc23)s1 | 87* | 0 | 124* | nt | nt | 6
CC(C)c1ccc(/C=N/NC(=O)c2cccc(Cl)c2)cc1 | 91* | 0 | 12 | 9 | 20 | 1
CCc1ccccc1OCC(=O)Nc1nc(-c2cccnc2)cs1 | 40 | 0 | 2 | 78* | 57 | -10
COc1ccc(Nc2cc(C)c3c(O)cccc3n2)cc1 | 33 | 0 | 2 | 60* | nt | -1
O=C(Cc1cccs1)N1CCN(S(=O)(=O)c2cccc([N+](=O)[O-])c2)CC1 | -11 | 0 | -2 | 3 | nt | 3
Cc1ccccc1N1CCN(c2ccc(NC(=O)C3CCCCC3C(=O)O)cc2)CC1 (stereo unspecified) | 79* | -4 | -8 | -7 | -12 | 27
FC(F)(F)c1cccc(NC(=S)NNC(=S)Nc2cccc(C(F)(F)F)c2)c1 | 110* | 0 | 97* | 55* | nt | 240
CCCCN(C)CCNC(=O)c1cc2c(-c3ccccc3F)nn(C)c2s1 | 12 | -1 | 97* | -8 | nt | 8
O=C(Nc1cccc(Cl)c1)Nc1ccccc1-n1ccnc1 | -3 | 0 | -8 | 57* | 14 | -1
CC1(C)CC(=O)C2=C(C1)N=c1s/c(=C/c3ccc(F)c(F)c3)c(=O)n1C2c1ccc(F)cc1 (stereo unspecified) | 12 | 0 | -10 | -11 | 76* | nt
COc1ccc(-c2cn(Cc3ccc(C(N)=O)cc3)c(CCN)n2)cc1 | -5 | 0 | 2 | nt | nt | -4
CCOC1(OCC)C(c2ccc(N)cc2)C(C#N)(C#N)C1(OCC)OCC (stereo unspecified) | -2 | 0 | -10 | 0 | 5 | 3
SMILES | CSC inhib | Efflux pump inh | Beta apoptosis | T cruzi inh | WT yeast gro inh | SUMO Mot1 rescue
Oc1ccc(Cl)cc1-c1cc(-c2ccccc2)n[nH]1 | 50 | 0 | 11 | 6 | 59* | 343*
CCCC(c1nnnn1CC1CCCO1)N1CCN(c2cc(Cl)ccc2C)CC1 (stereo unspecified) | 99* | 0 | 3 | 37 | 65* | 3
O=C(NCc1cccc(OC(F)(F)F)c1)c1ccc2c(c1)S(=O)(=O)c1cc(Cl)ccc1C2=O | 1 | 0 | 1 | nt | nt | -10
COc1cc(/C=N/NC(=O)c2cccnc2)ccc1OC(=O)c1cc(OC)c(OC)c(OC)c1 | nt | 0 | 109* | 0 | nt | 2
O=C(Nc1ccc(-c2nc3ccc(NC(=O)c4cccs4)cc3[nH]2)cc1)c1cccs1 | 102* | 0 | 24 | -2 | -7 | 4
COc1ccc(N(CC(=O)Nc2ccc(C)c(C)c2)S(=O)(=O)c2c(C)noc2C)cc1 | -2 | 0 | 16 | 13 | nt | 6
O=C(CSc1nc(C2CC2)nc2ccccc12)N1c2ccccc2Sc2ccccc21 | 5 | 0 | nt | 59* | -2 | -2
Cc1cc(C)cc(OCCCOc2cccc3cccnc23)c1 | 24 | 0 | 7 | 17 | 66* | -10
CCn1c(Cn2nnc(-c3ccccc3)n2)nnc1SCc1ccc(Cl)c(Cl)c1 | -8 | 0 | 3 | 36 | 79* | 192
S=C(NCc1ccccc1)N1CCn2cccc2C1c1ccncc1 (stereo unspecified) | 1 | 0 | -4 | 13 | -7 | 0
Cc1ccc(C(=O)CSC2=C(C#N)C(c3ccco3)C3=C(CC(C)(C)CC3=O)N2)cc1 (stereo unspecified) | 97* | 0 | 7 | 20 | 35 | 6
CCOC(=O)c1cc(-c2ccc(F)cc2)n(CCC(=O)NC2CCN(Cc3ccccc3)CC2)c1C | 10 | 0 | 5 | 78* | 32 | 44
CCC(C)NCCOc1ccc(C)cc1[N+](=O)[O-] (stereo unspecified) | nt | nt | nt | 3 | -4 | nt
O=C1c2ccccc2CC1(Cc1ccccc1)Cc1ccccc1 | 0 | 0 | 0 | 6 | 73* | -21
CC1C/C(=N\NC(=O)c2cccnc2)CC(C)(C)C1 (stereo unspecified) | -11 | 0 | -3 | -8 | 0 | 1
COc1cc2cc(C(=O)N3CCN(Cc4ccc5c(c4)OCO5)CC3)c(=O)oc2cc1OC | -22 | 0 | -3 | 25 | nt | -6
CCN(CC)C(=O)Cn1cc(S(=O)(=O)CC(=O)Nc2ccccc2C)c2ccccc21 | -5 | 2 | -2 | -3 | nt | 1
CN(C)CCN1C(=O)C2C(C(=O)Nc3cc(Cl)cc(Cl)c3)C3C=CC2(O3)C1C(=O)NC1CCCCC1 (stereo unspecified) | 7 | 0 | -5 | 11 | nt | -5
COc1cccc(C(=O)NCCNC(=O)c2ccco2)c1 | -7 | 0 | 4 | 0 | nt | 24
CCOc1ccc(C(=O)NCC(=O)NNC(=O)c2ccco2)cc1OCC | -9 | 0 | -8 | nt | nt | -4
CCC(C)(C)NC(=O)C(c1ccncc1)N(C(=O)c1sc(C)nc1C)c1ccc(F)cc1 (stereo unspecified) | 7 | 0 | 0 | 0 | 3 | -14
Cc1ccc(-c2noc(COc3ccccc3C)n2)cc1 | 12 | 0 | -4 | -23 | 10 | nt
